Data set [1] concerns the target Histone acetyltransferase p300 (Homo sapiens) (UniProt Q09472). The experiment in a line: Inhibition of P300 in human 12Z cells assessed as reduction in H3K27ac expression at 0.01 to 100 uM for 24 hrs by western blot analysis. In kind it is cell-based. As to conditions: dose 0.01-100 µM. In short, it runs like this: (§1)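 Histones were acid-extracted from A-485-treated 12Z cells with 0.2 N HCl in the presence of sodium butyrate. Extracts were run on a 15% SDS-PAGE gel and blotted with H3K27ac (1:1,000) and total H3 (1:2,000) antibodies, with IRDye 800CW secondary and fluorescence imaging.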
(In general: Immunoblotting shows a protein as a band on a membrane.)

The nature of data set [2]: Cytotoxicity against human 12Z cells assessed as reduction in cell viability after 6 days by crystal violet staining based assay. In kind it is toxicity. The method in brief: (§2)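 12Z cells seeded at 100 cells/well and, after 24 h, treated with A-485 from 10 nM to 100 μM. After 6 days, colonies stained with crystal violet and counted.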
Data set [3] is described as follows: Cytotoxicity against human 12Z cells transfected with control shRNA assessed as reduction in cell viability after 6 days by crystal violet staining based assay. The data set is classed as toxicity. The method in brief:
as §2

Data set [4] in a line: Cytotoxicity against human 12Z cells transfected with shARID1A assessed as reduction in cell viability after 6 days by crystal violet staining based assay. The data set is classed as functional. The note with it: 144 h. In short, it runs like this: as §2
For data set [5], the system named is 12Z. The experiment in a line: Inhibition of cell invasion in human 12Z cells transfected with shARID1A at 10 to 100 nM after 24 hrs by transwell invasion assay. The data set is classed as functional, cell-based. As to conditions: dose 10-100 nM. In short, it runs like this: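 12Z cells were siRNA-transfected and drug added 24 h later. At 48 h, 30,000 cells in 0.3 mg/mL Matrigel were seeded on Matrigel-coated 8 μm transwells, with serum-free medium on top and 5% FBS medium below, drug in both chambers. After 16 hr, cells were stained with calcein-AM, unmigrated cells were removed, and five fields/well were imaged and counted.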

The test system of data set [6] is 12Z. The experiment in a line: Inhibition of cell migration in human 12Z cells transfected with shARID1A at 31 to 316 nM after 24 hrs by Matrigel based analysis. In kind it is functional. As to conditions: dose 31-316 nM, in the assay text read “culture-insert gap assay” for “Matrigel based analysis”. In short, it runs like this: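 12Z cells (4,000/well) in 4-well culture inserts were transduced with control or shARID1A lentivirus (MOI 100). Serum-free medium with drug or vehicle was added after 24 hr, and inserts were removed at 16 hr. Front distances at 16 points were imaged at 0 and 24 hr, and migration was taken as the 0 h minus 24 h mean distance.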

Data set [7] relates to 12Z. Put plainly: Induction of anchorage-dependent cell death in human 12Z cells assessed as increase in caspase3/7 level at 100 nM after 24 hrs by caspase-Glo 3/7 assay. In kind it is functional, cell-based. In short, it runs like this:
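The Caspase-Glo 3/7 assay was run in suspension. siRNA-transfected 12Z cells (48 hr), drug-treated for 24 hr, were seeded at 10,000 cells/well on cell-repellent plates in serum-free DMEM/F12 with A-485 or vehicle. After 24 hr, Caspase-Glo reagent was added 1:1 and incubated 1 hr at 37°C before reading luminescence.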

Data set [8] deals with 12Z. The experiment in a line: Induction of cell death in human 12Z cells transfected with shARID1A assessed as increase in ratio of dead to live cells at 100 nM after 16 hrs by Matrigel based analysis. The data set is classed as functional. The method in brief:
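12Z cells were siRNA-transfected and drug-treated 24 h post-transfection. At 48 h, 10,000 cells in 0.3 mg/mL Matrigel were seeded on Matrigel-coated wells in serum-free medium with 100 nM A-485 or vehicle.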

For data set [9], the target named is Histone acetyltransferase p300 (Homo sapiens) (UniProt Q09472). Put plainly: Inhibition of P300 in human 12Z cells assessed as reduction in H3K27ac expression at 316 nM for 24 hrs by western blot analysis. In kind it is cell-based. The method in brief:
as §1

Data set [10] is described as follows: Cytotoxicity against human 12Z cells assessed as reduction in cell viability after 72 hrs at 0.01 to 100 uM by calcein-AM stainig based fluorescence assay. The data set is classed as toxicity. The note with it: dose 0.01-100 µM. The method in brief:
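12Z cells seeded at 4,000 cells/well, transfected 24 h later, then drug-treated 24 h after transfection for 48–72 hr. Viable cells were read after 1 h with 2 μg/mL calcein-AM as fluorescence.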

Data set [11] is described as follows: Cytotoxicity against human 12Z cells transfected with control shRNA assessed as reduction in cell viability at 0.01 to 100 uM after 72 hrs by crystal violet staining fluorescence assay. The data set is classed as toxicity, cell-based. The note with it: dose 0.01-100 µM.
Data set [12] deals with 12Z. Put plainly: Growth inhibition of human 12Z cells transfected with shARID1A assessed as reduction in cell viability at 0.01 to 100 uM after 72 hrs by crystal violet staining fluorescence assay. The note with it: dose 0.01-100 µM. In kind it is functional, cell-based.
Data set [13] concerns the target Histone acetyltransferase p300 (Homo sapiens) (UniProt Q09472). The experiment in a line: Inhibition of P300 in human 12Z cells transfected with shARID1A assessed as affected in H3K27ac expression at 1 uM for 24 hrs by CUT and run analysis. In kind it is cell-based.
Data set [14] has the same target. The experiment in a line: Inhibition of P300 in human 12Z cells transfected with shARID1A assessed as decrease in SERPINE1 RNA expression at 100 nM by RNA-seq analysis. The data set is classed as cell-based.
Data set [15] has the same target. The experiment in a line: Inhibition of P300 in human 12Z cells transfected with shARID1A assessed as decrease in SERPINE1 RNA expression at 100 nM for 24 hrs by Western blot analysis. In kind it is cell-based.

Activity calls are given as the source filed them. No cut-off for these calls is given here.

Histone acetyltransferase p300 (Homo sapiens), sequence (Q09472 whole entry): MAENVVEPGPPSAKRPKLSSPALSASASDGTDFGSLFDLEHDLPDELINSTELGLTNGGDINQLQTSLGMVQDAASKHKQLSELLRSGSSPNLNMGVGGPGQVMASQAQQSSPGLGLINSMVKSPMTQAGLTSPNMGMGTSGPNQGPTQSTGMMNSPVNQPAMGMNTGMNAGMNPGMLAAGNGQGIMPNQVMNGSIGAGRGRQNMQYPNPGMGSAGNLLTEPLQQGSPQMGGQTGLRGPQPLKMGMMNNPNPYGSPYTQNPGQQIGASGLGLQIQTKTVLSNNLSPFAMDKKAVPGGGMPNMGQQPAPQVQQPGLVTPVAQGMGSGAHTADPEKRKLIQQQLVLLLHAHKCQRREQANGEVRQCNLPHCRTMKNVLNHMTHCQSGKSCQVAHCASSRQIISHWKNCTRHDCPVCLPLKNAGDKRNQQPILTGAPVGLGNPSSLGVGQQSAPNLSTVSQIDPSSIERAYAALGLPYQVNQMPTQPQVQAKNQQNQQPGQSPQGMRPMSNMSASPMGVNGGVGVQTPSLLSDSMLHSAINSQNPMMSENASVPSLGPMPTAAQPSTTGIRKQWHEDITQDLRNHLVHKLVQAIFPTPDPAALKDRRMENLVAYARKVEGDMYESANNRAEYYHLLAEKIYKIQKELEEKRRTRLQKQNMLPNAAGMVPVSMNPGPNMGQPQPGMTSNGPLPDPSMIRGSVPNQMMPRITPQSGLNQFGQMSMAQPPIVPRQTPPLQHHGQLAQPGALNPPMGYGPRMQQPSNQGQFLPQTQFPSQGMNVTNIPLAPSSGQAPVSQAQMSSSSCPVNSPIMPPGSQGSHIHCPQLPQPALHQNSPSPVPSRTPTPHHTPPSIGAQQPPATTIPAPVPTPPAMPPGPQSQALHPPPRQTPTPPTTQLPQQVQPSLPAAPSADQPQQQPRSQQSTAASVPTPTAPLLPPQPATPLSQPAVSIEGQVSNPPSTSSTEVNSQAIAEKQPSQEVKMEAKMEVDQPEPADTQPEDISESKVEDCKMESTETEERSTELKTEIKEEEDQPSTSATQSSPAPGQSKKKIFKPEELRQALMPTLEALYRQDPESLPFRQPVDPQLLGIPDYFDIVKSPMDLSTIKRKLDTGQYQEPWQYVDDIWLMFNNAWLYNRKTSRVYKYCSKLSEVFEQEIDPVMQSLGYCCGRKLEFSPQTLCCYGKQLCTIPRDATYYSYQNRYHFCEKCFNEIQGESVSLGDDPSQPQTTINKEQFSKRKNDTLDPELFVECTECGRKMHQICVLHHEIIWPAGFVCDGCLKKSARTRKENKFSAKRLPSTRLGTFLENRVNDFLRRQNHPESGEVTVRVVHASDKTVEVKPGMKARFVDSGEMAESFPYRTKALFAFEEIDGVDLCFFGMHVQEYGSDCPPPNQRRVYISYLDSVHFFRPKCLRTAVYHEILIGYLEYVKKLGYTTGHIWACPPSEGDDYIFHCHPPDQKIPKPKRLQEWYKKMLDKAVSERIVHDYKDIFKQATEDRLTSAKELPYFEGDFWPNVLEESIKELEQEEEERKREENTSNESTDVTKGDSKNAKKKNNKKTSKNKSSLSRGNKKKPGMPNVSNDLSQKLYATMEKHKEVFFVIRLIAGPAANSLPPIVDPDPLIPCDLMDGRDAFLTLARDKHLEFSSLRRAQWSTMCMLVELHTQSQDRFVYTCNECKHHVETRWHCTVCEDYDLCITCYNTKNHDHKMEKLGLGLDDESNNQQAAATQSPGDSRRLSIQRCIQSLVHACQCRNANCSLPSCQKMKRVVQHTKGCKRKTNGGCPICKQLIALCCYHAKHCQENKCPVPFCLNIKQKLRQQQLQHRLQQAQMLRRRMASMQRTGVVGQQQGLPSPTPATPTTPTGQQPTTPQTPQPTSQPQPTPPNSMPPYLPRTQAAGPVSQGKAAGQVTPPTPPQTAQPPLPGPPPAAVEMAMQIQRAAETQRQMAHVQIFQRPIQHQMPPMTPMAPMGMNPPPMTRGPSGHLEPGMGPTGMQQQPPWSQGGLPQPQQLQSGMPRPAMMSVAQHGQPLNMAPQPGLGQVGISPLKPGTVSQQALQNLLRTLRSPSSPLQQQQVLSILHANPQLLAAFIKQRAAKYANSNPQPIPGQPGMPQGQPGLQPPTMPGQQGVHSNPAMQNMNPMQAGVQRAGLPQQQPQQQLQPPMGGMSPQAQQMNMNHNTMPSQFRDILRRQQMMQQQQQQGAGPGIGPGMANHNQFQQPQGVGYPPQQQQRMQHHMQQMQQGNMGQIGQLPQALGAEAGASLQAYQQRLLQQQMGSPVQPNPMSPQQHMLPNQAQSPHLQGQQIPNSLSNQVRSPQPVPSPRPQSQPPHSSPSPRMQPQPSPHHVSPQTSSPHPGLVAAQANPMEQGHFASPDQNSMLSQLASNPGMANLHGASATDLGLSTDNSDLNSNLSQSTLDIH

One may read the IC50 as the concentration that inhibits the measured activity by half. Take `CNC(=O)Nc1ccc2c(c1)CC[C@@]21OC(=O)N(CC(=O)N(Cc2ccc(F)cc2)[C@@H](C)C(F)(F)F)C1=O` [A-485]: the inhibition result (in data set [1]; in the data set on 12Z [5]; in the data set on 12Z [6]; in [9]; in [13]; in data set [14]) was “Active” each time. Moreover, the inhibition result in data set [15] was “Active”. The IC50 at 6 days in [2] was 3.32 µM; in data set [3], 3.61 µM. Moreover, in data set [4], the IC50 amounted to 5.35 µM. The outcome in the data set with 12Z [7] and in the data set on 12Z [8] was Active. The Activity entry in data set [10] and in data set [11] was “Toxic” each time. The “growth inhibition (GI)” value in the data set with 12Z [12] is “Active”.
